Screens: PubChem, Broad Institute
ARNT-TACC3 inh – disruptors of ARNT/TACC3 protein interaction, primary screen, biochemical, AlphaScreen, single concentration. Transforming acidic coiled-coil-containing protein 3 (Homo sapiens), Q9Y6A5. AlphaScreen His-ARNT PAS-B/GST-TACC3 binding, luminescence; TACC3 fragment carries E629A point mutation. inhibition, % at 9.99 µM. hit rate 0.66% among 390,000;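 active = mean inhibition of replicates at least 50% and at least half of replicates each reaching 50%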;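 note: 0% = complete ARNT plus TACC3 wells and 100% = ARNT alone without TACC3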
CAL PDZ FP-1 – untagged CAL PDZ binding inhibitors, primary screen, biochemical, fluorescence polarization, HTS; hit rate 0.92% among 300,000; purified CAL PDZ, TMR-peptide fluorescence polarization, 1 h; AID 602252, 2012; inhibition, % at 24.9 µM; Golgi-associated PDZ and coiled-coil motif-containing protein (Homo sapiens), Q9HD26;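 active = mean inhibition of at least 30% with at least half of replicates also reaching 30%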;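 note: 0% = DMSO neutral control and 100% = excess unlabeled competitor peptide PRC23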
CAL PDZ FP-2 – CAL PDZ peptide-binding inhibitors, primary screen, biochemical, fluorescence polarization, Cer-tagged CAL PDZ, HTS. AID 504414, 2011. inhibition, % at 20 µM. purified CAL PDZ, TMR-peptide fluorescence polarization, 1 h. hit rate 0.02% among 330,000. Golgi-associated PDZ and coiled-coil motif-containing protein (Homo sapiens), Q9HD26;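 active = highest replicate inhibition of at least 40%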;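 note: plate controls were DMSO neutral control wells for no effect and unlabeled competitor peptide control wells for full effect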
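Test system: tagged CAL PDZ domain / Buffer or medium: sodium phosphate/NaCl buffer pH 7.4 with TCEP, IgG, Thesit / Reagent: TMR-labelled reporter peptide T*-PRC34 bound in PDZ groove / Compound dosing: single point, 20 µM / Schedule: 1 h incubation at room temperature before polarization reading / Technique: fluorescence polarization (mP) / Benchmarks: unlabelled peptide, DMSO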
* = called active by the depositor. In the library only some 1.2% were active in any assay of this set; here they are far more common.

O=C(/C=C/c1ccc(O)c([N+](=O)[O-])c1)c1ccc2ccccc2c1 was read as ARNT-TACC3 inh 0, CAL PDZ FP-1 -6 and CAL PDZ FP-2 2.
Screening COCc1nnc(NC(=O)c2ccc(S(=O)(=O)N3CCCC3)cc2)o1 returned ARNT-TACC3 inh 49*, CAL PDZ FP-1 -1 and CAL PDZ FP-2 -3.
C[C@H]1CN([C@@H](C)CO)C(=O)CCCn2cc(nn2)CO[C@@H]1CN(C)Cc1ccc(-c2ccccc2)cc1 was read as ARNT-TACC3 inh -6.
`COc1ccc(-c2cc(C(=O)Nc3ccccc3)on2)cc1` gave ARNT-TACC3 inh 2 and CAL PDZ FP-2 -1.
`CCCCC(=O)N1C/C=C\[C@H](c2ccc(OC)cc2)N(Cc2ccc(F)cc2)C(=O)[C@@H]1C` gave ARNT-TACC3 inh 8.3*, CAL PDZ FP-1 -1 and CAL PDZ FP-2 1.
CCS(=O)(=O)Nc1ccc2c(c1)C(=O)N(C)[C@@H]1CC[C@H](CC(=O)Nc3ccccc3)O[C@@H]1CO2 was read as ARNT-TACC3 inh -7.
`Cc1ccc(C)c(N2CCN(S(=O)(=O)c3ccc(-c4ccc(=O)[nH]n4)o3)CC2)c1` gave ARNT-TACC3 inh -5, CAL PDZ FP-1 44* and CAL PDZ FP-2 -1.
`Cc1noc(C)c1NC(=O)N(C)C[C@@H]1OCCCC[C@@H](C)Oc2ccc(NS(C)(=O)=O)cc2C(=O)N([C@H](C)CO)C[C@@H]1C` gave ARNT-TACC3 inh 4.
Screening O=C(CSc1nc(-c2ccccc2)c(-c2ccccc2)[nH]1)NCC1CCCO1 (stereo not given) returned ARNT-TACC3 inh 1, CAL PDZ FP-1 -1 and CAL PDZ FP-2 0.
`CCCC(=O)Nc1ccc2c(c1)C(=O)N(C)[C@H]1CC[C@H](CC(=O)NC3CCCC3)O[C@@H]1CO2` gave ARNT-TACC3 inh -4.
For CC1CCN(CCCn2c(=S)[nH]c3c(sc4ccc([N+](=O)[O-])cc43)c2=O)CC1 the results were ARNT-TACC3 inh 1, CAL PDZ FP-1 -3 and CAL PDZ FP-2 1.
For COc1ccc2ccccc2c1CN1CCN(C)CC1 the results were ARNT-TACC3 inh 13, CAL PDZ FP-1 0 and CAL PDZ FP-2 0.
O=C(C[C@@H]1CC[C@@H](NS(=O)(=O)c2ccc(F)cc2)[C@@H](CO)O1)NC1CCC1 was read as ARNT-TACC3 inh 5.
`CCSc1nnc(N)s1` gave ARNT-TACC3 inh -5 and CAL PDZ FP-2 0.
CC1(CC(=O)N/N=C/c2cc(Br)c(O)cc2O)OCCO1 was read as ARNT-TACC3 inh 75*, CAL PDZ FP-1 -4 and CAL PDZ FP-2 -2.
`COc1ccc(C(=O)N/N=C/c2ccccn2)cc1OC` gave ARNT-TACC3 inh 41, CAL PDZ FP-1 9 and CAL PDZ FP-2 3.
`COc1ccc(C(=O)NCc2nnc(SCC(=O)NCc3ccco3)o2)cc1` gave ARNT-TACC3 inh 5, CAL PDZ FP-1 88* and CAL PDZ FP-2 -1.
Screening COc1cccc(/C=C2\SC(=S)N(CCCC(=O)N3CCCCC3CCO)C2=O)c1 (stereo not given) returned ARNT-TACC3 inh 9, CAL PDZ FP-1 88* and CAL PDZ FP-2 0.
For C/C(=N\Nc1cccc2cccnc12)c1ccccn1 the results were ARNT-TACC3 inh 6, CAL PDZ FP-1 -1 and CAL PDZ FP-2 -2.
`COC(=O)[C@H](C)N(Cc1ccc(Cl)c(Cl)c1)S(=O)(=O)CCN1CCCC1` gave ARNT-TACC3 inh 2, CAL PDZ FP-1 35* and CAL PDZ FP-2 -1.
Screening COc1ccc(-c2ccc3c(c2)O[C@@H](CN(C)CC2CCOCC2)[C@@H](C)CN([C@H](C)CO)S3(=O)=O)cc1 returned ARNT-TACC3 inh -2.
Screening COCCn1c(SCC(=O)Nc2ccc(OC)c(S(N)(=O)=O)c2)nc2ccccc2c1=O returned ARNT-TACC3 inh -6, CAL PDZ FP-1 41* and CAL PDZ FP-2 0.
Screening CCOC(=O)C1CCCN(C(=O)c2ccc3oc(CCc4ccccc4)nc3c2)C1 (stereo not given) returned ARNT-TACC3 inh -4, CAL PDZ FP-1 -2 and CAL PDZ FP-2 -2.
O=C(COC(=O)c1ccccn1)Nc1ccc2c(c1)OCCO2 was read as ARNT-TACC3 inh 14, CAL PDZ FP-1 56* and CAL PDZ FP-2 -1.
For O=C(NNC(=S)Nc1ccc(Cl)c(Cl)c1)c1ccccn1 the results were ARNT-TACC3 inh 75*, CAL PDZ FP-1 4 and CAL PDZ FP-2 0.
COCc1cn(CC[C@H]2CC[C@@H](NC(=O)c3ccccc3)[C@H](CO)O2)nn1 was read as ARNT-TACC3 inh -14.
Screening O=C1c2ccccc2C(=O)c2c(NCc3cccnc3)cccc21 returned ARNT-TACC3 inh 6, CAL PDZ FP-1 -3 and CAL PDZ FP-2 -1.
For C[C@H]1CN([C@@H](C)CO)C(=O)c2cc(NC(=O)Nc3ccc(F)cc3)ccc2O[C@H]1CN(C)S(C)(=O)=O the results were ARNT-TACC3 inh -7.
Screening Cc1noc(C)c1NC(=O)Nc1ccc2c(c1)CC(=O)N([C@H](C)CO)C[C@H](C)[C@H](CN(C)C)O2 returned ARNT-TACC3 inh -14.
Nc1nc(-c2ccc(Cl)cc2)nn1C(=O)c1ccco1 was read as ARNT-TACC3 inh -7, CAL PDZ FP-1 -1 and CAL PDZ FP-2 0.
Screening COc1ccc(CN(C)C[C@H]2OCCCC[C@@H](C)Oc3ccc(NS(C)(=O)=O)cc3C(=O)N([C@H](C)CO)C[C@H]2C)cc1 returned ARNT-TACC3 inh -6.
Screening O=C(CN1CC(=O)Oc2ccccc21)OCC(=O)c1ccc(F)cc1 returned ARNT-TACC3 inh 63*, CAL PDZ FP-1 -5 and CAL PDZ FP-2 -4.
Screening C/C(CC(=O)Nc1ccc(Cl)cc1Cl)=N\NC(=O)C(=O)N1CCCC1 returned ARNT-TACC3 inh -8, CAL PDZ FP-1 -2 and CAL PDZ FP-2 -2.
`Cc1ccc(NC(=O)C[C@H]2CC[C@H]3[C@@H](COc4ccc(NS(C)(=O)=O)cc4C(=O)N3C)O2)cc1` gave ARNT-TACC3 inh 26.
Cc1ccc(NC(=S)NC2CCN(Cc3ccccc3)CC2)cc1C was read as ARNT-TACC3 inh 7, CAL PDZ FP-1 47* and CAL PDZ FP-2 -1.
For C[C@@H]1CN([C@@H](C)CO)C(=O)c2cc(C#Cc3ccc(F)cc3)cnc2O[C@@H]1CN(C)C the results were ARNT-TACC3 inh 1.
Screening CCC1SC(C)C/C(=N/NC(N)=O)C1C (stereo not given) returned ARNT-TACC3 inh -2, CAL PDZ FP-1 -1 and CAL PDZ FP-2 1.
`S=c1[nH]nc(-c2ccccn2)n1/N=C/c1cccc2ccccc12` gave ARNT-TACC3 inh 56*, CAL PDZ FP-1 -4 and CAL PDZ FP-2 -2.
`CN(C)C(=O)C[C@H]1CC[C@H]2[C@@H](COC[C@H](O)CN2CC2CCCCC2)O1` gave ARNT-TACC3 inh -3.
COc1cc(OC)c(OC)cc1/C=N/NC(=O)CC1C(=O)NN=C1C (stereo not given) was read as ARNT-TACC3 inh -3, CAL PDZ FP-1 36* and CAL PDZ FP-2 -4.
`C[C@H](O)C#Cc1ccc([C@@H]2[C@H](CO)N3CCCCN(CC4CCOCC4)C[C@@H]23)cc1` gave ARNT-TACC3 inh -5.
`Cc1[nH]n(-c2ccccc2)c(=O)c1C(C[N+](=O)[O-])c1ccccc1Cl` (stereo not given) gave ARNT-TACC3 inh 33, CAL PDZ FP-1 0 and CAL PDZ FP-2 -1.
`COc1ccc(NC(=O)CNC(=O)C2CCCCC2)cc1` gave ARNT-TACC3 inh -2, CAL PDZ FP-1 53* and CAL PDZ FP-2 1.
S=c1[nH]nc(-c2ccccn2)n1/N=C/c1c(Cl)cccc1Cl was read as ARNT-TACC3 inh 79*, CAL PDZ FP-1 6 and CAL PDZ FP-2 0.
